Structures are written as SMILES.

Ki data for 29 compounds are collected here from ChEMBL document CHEMBL1155058, “N-Arylmethyl substituted iminoribitol derivatives as inhibitors of a purine specific nucleoside hydrolase” (Bioorg Med Chem, 2008).

The test is described as follows: Inhibition of Trypanosoma vivax IAG-NH expressed in Escherichia coli WK6 cells. A digest of the protocol: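 Recombinant N-terminal His6-tagged enzyme, purified by Ni-NTA affinity and Superdex-200 gel filtration, concentration per monomer from ε280 47752 M-1cm-1. […] Initial rates fitted to competitive inhibition equation.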
Broadly, the Ki is a measure of affinity in units of concentration, obtained from inhibition or displacement. Read a high Ki as weaker binding. `OC[C@@H]1[C@@H](O)[C@@H](O)CN1Cc1ccc(-n2cccn2)cc1` yielded an inhibition constant Ki of 1200 nM. Turning to `COc1ccc(CN2C[C@H](O)[C@H](O)[C@H]2CO)cn1`, affinity was put at a Ki of 32000 nM.

With `O=[N+]([O-])c1ccc(CN2C[C@H](O)[C@H](O)[C@H]2CO)cc1`, the affinity corresponds to a Ki of 7500 nM. Under `OC[C@@H]1[C@@H](O)[C@@H](O)CN1Cc1c[nH]c2ccccc12` stands 12000 nM; under `OC[C@@H]1[C@@H](O)[C@@H](O)CN1Cc1ccncc1`, 20000 nM; under `OC[C@@H]1[C@@H](O)[C@@H](O)CN1Cc1ccc(I)cc1`, 4300 nM. Then `COc1cccc2c(CN3C[C@H](O)[C@H](O)[C@H]3CO)c[nH]c12`, with 2300 nM; and `OC[C@@H]1[C@@H](O)[C@@H](O)CN1Cc1nccc2ccccc12`, with 750 nM.

The compound `Cn1c(CN2C[C@H](O)[C@H](O)[C@H]2CO)nc2ccccc21` registered an inhibition constant Ki of 2100 nM. `OC[C@@H]1[C@@H](O)[C@@H](O)CN1Cc1ccc2ccccc2n1`: the inhibition constant Ki was determined as 180 nM. In turn, `OC[C@@H]1[C@@H](O)[C@@H](O)CN1Cc1cccc(-n2cccc2)c1` came in with a Ki of 3400 nM.

In turn, `OC[C@@H]1[C@@H](O)[C@@H](O)CN1Cc1ccc2cccnc2c1` had a Ki of 720 nM. Then `OC[C@@H]1[C@@H](O)[C@@H](O)CN1Cc1ccc(-n2cncn2)cc1`, with 1200 nM. Under `OC[C@@H]1[C@@H](O)[C@@H](O)CN1Cc1ccccc1` stands 59000 nM; under `OC[C@@H]1[C@@H](O)[C@@H](O)CN1Cc1ccnc2ccccc12`, 29000 nM; under `N#Cc1cccc(CN2C[C@H](O)[C@H](O)[C@H]2CO)c1`, 3800 nM. In turn, `OC[C@@H]1[C@@H](O)[C@@H](O)CN1Cc1ccc2cccc(O)c2n1` yielded an inhibition constant Ki of 1000 nM.

In the case of `Nc1ncccc1CN1C[C@H](O)[C@H](O)[C@H]1CO`, the affinity, expressed as Ki, was 120000 nM. On to `Cn1nnc2cc(CN3C[C@H](O)[C@H](O)[C@H]3CO)ccc21`, for which affinity was put at a Ki of 720 nM. Turning to `OC[C@@H]1[C@@H](O)[C@@H](O)CN1Cc1c[nH]c2c(O)ncnc12`, the inhibition constant Ki came to 4.4 nM.

Turning to `N#Cc1ccc(CN2C[C@H](O)[C@H](O)[C@H]2CO)cc1`, the affinity corresponds to a Ki of 26000 nM.

`Cc1nc(-c2ccccc2)ncc1CN1C[C@H](O)[C@H](O)[C@H]1CO` came in with an inhibition constant Ki of 43000 nM. With `Cc1nn(-c2ccccc2)nc1CN1C[C@H](O)[C@H](O)[C@H]1CO`, affinity was put at a Ki of 63 nM. With `OC[C@@H]1[C@@H](O)[C@@H](O)CN1Cc1ccc(-n2cccc2)cc1`, the Ki turned out to be 1000 nM. Then `OC[C@@H]1[C@@H](O)[C@@H](O)CN1Cc1ccc2ccccc2c1`, with 2000 nM; and `Nc1ncnc2c(CN3C[C@H](O)[C@H](O)[C@H]3CO)c[nH]c12`, with 4.1 nM; and `O=[N+]([O-])c1cccc(CN2C[C@H](O)[C@H](O)[C@H]2CO)c1`, with 23000 nM. Then `OC[C@@H]1[C@@H](O)[C@@H](O)CN1Cc1cccc2cccnc12`, with 10.8 nM. Take `OC[C@@H]1[C@@H](O)[C@@H](O)CN1Cc1cnc2ccccc2c1`: the Ki stood at 20000 nM.
